# Measured values as given in paper PMC12480717 (Scientific Reports, 2025).
# Legend:
# Test in all cases: MIC
# Format in all cases: cell-based
# Settings in all cases: broth microdilution, 37 °C, 24 h
# S. aureus ATCC 29213 = system: S. aureus ATCC 29213
# Summary of the method: (§1)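 Strains were kept in TSB with 25% glycerol at −70 °C and grown aerobically on nutrient agar at 37 °C for 24 h. For MIC, test compound was diluted twofold (1–256 µg/mL) and ~10^6 cells/mL were added, followed by 37 °C for 24 h. MIC was read visually as 99% growth inhibition, with gentamycin as control. For MBC, non-turbid wells were plated on Mueller–Hinton agar for 24 h at 37 °C; MBC was the lowest concentration giving no colonies.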
# A. baumannii ATCC 19606 = system: A. baumannii ATCC 19606
# Summary of the method: as §1
# P. aeruginosa ATCC 27853 = system: P. aeruginosa ATCC 27853
# Summary of the method: as §1
substance,measurement,setting,value
Gentamycin,MIC,S. aureus ATCC 29213,1 µg/mL
same,MIC,A. baumannii ATCC 19606,4 µg/mL
same,MIC,P. aeruginosa ATCC 27853,2 µg/mL
